Data set [1] concerns the target Human immunodeficiency virus type 1 integrase (Human immunodeficiency virus 1) (UniProt Q7ZJM1). As to the kind of experiment: (§1) Inhibition of HIV1 integrase-mediated strand transfer.
In data set [2] the target is Human immunodeficiency virus type 1 integrase (Human immunodeficiency virus 1, UniProt Q7ZJM1). The description is as §1.
The test system of data set [3] is Human immunodeficiency virus 1. The data set is described as follows: Antiviral activity against HIV1 infected in MAGI cells by beta-galactosidase reporter gene assay. The format is functional, organism-based. Particulars: Human immunodeficiency virus 1, MAGI; call rule not given here. The procedure, abridged:
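HIV-1 infection of MAGI cells, with raltegravir as the MOI-sensitive positive control validating each run. EC50 and EC90 were determined.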
Background: A reporter such as luciferase makes a cellular process visible.

In data set [4] the test system is Liver microsomes. As to the kind of experiment: Half life in human liver microsomes at 200 uM incubated for 3 mins prior to NADPH-addition by RP-HPLC analysis. The data set is classed as ADME, Microsome. Particulars: 0.05 h. The procedure, abridged:
(§2)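 Pooled human liver microsomes were preincubated with test compound, and the reaction was started with NADPH at 37 °C. Samples were taken at several times up to 3 h and quenched with cold acetonitrile. Precipitated protein was removed by centrifugation, then HPLC with UV detection measured parent remaining, from which the in vitro half-life was derived.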
(Microsomes from liver hold many membrane-bound enzymes, among them those of drug oxidation.)

The nature of data set [5]: Metabolic stability in human liver microsomes assessed as compound remaining at 200 uM incubated for 3 mins prior to NADPH-addition measured after 3 hrs by RP-HPLC analysis. Particulars: read-out: Stability. The data set is classed as ADME, Microsome. The procedure, abridged:
as §2

For data set [6], the system named is Liver microsomes. The data set is described as follows: Drug metabolism in human liver microsomes assessed as 3-acetyl-5-(2,4-difluorobenzyl)-1-(2-fluorobenzyl)pyridin-2(1H)-one production at 200 uM incubated for 3 mins prior to NADPH-addition by RP-HPLC analysis. The data set is classed as ADME, Microsome. Particulars: 0.05 h.
Data set [7] deals with T1, Cytochrome P450 3A4 (Homo sapiens, UniProt P08684). As to the kind of experiment: Inhibition of CYP3A4 in human liver microsomes using testosterone as substrate incubated for 3 mins prior to NAPDH-addition measured after 30 mins by RP-HPLC analysis. The format is ADME, Microsome. A digest of the protocol: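 CYP3A4 inhibition used pooled human liver microsomes at 0.3 mg/mL protein with testosterone as substrate (50 mM stock; 100 μM listed). Incubation ran 30 min across varying inhibitor concentrations, and kinetic analysis gave the IC50.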
T1 sequence (P08684 whole entry): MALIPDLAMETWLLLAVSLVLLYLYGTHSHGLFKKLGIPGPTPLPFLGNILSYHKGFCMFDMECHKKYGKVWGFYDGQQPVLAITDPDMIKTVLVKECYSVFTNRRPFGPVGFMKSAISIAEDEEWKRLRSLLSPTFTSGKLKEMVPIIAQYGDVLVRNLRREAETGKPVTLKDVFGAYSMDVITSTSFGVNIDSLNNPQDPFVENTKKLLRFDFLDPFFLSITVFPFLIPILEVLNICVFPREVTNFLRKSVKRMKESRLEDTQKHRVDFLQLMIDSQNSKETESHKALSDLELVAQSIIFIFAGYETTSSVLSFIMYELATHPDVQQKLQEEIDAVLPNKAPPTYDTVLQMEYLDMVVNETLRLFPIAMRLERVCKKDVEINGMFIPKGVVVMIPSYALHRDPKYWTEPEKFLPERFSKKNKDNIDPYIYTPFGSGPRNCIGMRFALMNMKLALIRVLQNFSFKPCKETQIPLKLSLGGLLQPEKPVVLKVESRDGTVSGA

Data set [8] has as its target T1, Cytochrome P450 3A4. The data set is described as follows: Inhibition of CYP3A4 in human liver microsomes using triazolam as substrate incubated for 3 mins prior to NAPDH-addition measured after 30 mins by RP-HPLC analysis. The data set is classed as ADME, Microsome. A digest of the protocol:
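For CYP3A4 with triazolam as substrate (50 mM stock; 200 μM listed), pooled human liver microsomes were used at 0.4 mg/mL protein. Incubation was 30 min with varying inhibitor concentrations, and IC50 came from kinetic analysis.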

Data set [9] concerns the target T2, Cytochrome P450 2C8 (Homo sapiens, UniProt P10632).
T2 sequence (P10632 whole entry): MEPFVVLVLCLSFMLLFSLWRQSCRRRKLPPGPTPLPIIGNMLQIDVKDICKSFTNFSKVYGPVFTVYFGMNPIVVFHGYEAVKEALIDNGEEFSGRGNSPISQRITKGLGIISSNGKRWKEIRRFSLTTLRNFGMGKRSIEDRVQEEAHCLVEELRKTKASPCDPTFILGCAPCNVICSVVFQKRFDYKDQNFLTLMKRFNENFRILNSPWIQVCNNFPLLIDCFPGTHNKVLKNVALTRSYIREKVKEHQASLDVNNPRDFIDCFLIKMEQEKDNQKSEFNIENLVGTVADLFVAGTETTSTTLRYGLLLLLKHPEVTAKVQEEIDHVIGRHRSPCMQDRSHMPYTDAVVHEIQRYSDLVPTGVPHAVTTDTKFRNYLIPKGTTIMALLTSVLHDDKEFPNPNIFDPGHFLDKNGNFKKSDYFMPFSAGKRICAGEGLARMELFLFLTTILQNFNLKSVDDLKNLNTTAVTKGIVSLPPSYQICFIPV
As to the kind of experiment: Inhibition of CYP2C8 in human liver microsomes using amodiaquine as substrate incubated for 3 mins prior to NAPDH-addition measured after 30 mins by RP-HPLC analysis. The format is ADME, Microsome. The procedure, abridged:
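CYP2C8 was assayed in pooled human liver microsomes at 0.4 mg/mL protein with amodiaquine as substrate (5 mM stock; 200 μM listed). Incubation was 30 min with varying inhibitor concentrations, and IC50 was obtained by kinetic analysis.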

Data set [10] has as its target T1, Cytochrome P450 3A4. As to the kind of experiment: Activation of CYP3A4 in human liver microsomes incubated for 3 mins prior to NAPDH-addition measured after 30 mins by RP-HPLC analysis. The format is ADME, Microsome. Particulars: 0.5 h.
The target in data set [11] is T3, UDP-glucuronosyltransferase 1A4 (Homo sapiens, UniProt P22310).
T3 sequence (P22310 whole entry): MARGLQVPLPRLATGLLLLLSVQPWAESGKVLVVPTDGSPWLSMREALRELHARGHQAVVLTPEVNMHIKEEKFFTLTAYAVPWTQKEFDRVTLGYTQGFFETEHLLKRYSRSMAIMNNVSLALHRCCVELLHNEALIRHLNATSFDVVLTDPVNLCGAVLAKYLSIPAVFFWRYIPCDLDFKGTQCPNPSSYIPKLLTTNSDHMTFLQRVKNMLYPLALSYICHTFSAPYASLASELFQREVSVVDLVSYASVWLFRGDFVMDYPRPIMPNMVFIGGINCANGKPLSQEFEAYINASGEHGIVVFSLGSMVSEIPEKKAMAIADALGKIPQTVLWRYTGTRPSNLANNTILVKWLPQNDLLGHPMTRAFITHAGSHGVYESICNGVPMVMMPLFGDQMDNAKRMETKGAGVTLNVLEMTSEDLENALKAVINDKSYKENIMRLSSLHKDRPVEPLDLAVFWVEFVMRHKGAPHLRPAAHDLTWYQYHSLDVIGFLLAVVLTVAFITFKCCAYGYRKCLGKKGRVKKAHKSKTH
As to the kind of experiment: Activity at UGT1A4 in human liver microsomes at 50 uM incubated for 3 mins prior to NADPH-addition measured up to 120 mins by HPLC/UV analysis. The format is ADME, Microsome.

For data set [12], the target named is T4, Cytochrome P450 2D6 (Homo sapiens, UniProt P10635). The data set is described as follows: Activation of CYP2D6 in human liver microsomes incubated for 3 mins prior to NAPDH-addition measured after 60 mins by RP-HPLC analysis. Conditions: 1 h.
T4 sequence (P10635 whole entry): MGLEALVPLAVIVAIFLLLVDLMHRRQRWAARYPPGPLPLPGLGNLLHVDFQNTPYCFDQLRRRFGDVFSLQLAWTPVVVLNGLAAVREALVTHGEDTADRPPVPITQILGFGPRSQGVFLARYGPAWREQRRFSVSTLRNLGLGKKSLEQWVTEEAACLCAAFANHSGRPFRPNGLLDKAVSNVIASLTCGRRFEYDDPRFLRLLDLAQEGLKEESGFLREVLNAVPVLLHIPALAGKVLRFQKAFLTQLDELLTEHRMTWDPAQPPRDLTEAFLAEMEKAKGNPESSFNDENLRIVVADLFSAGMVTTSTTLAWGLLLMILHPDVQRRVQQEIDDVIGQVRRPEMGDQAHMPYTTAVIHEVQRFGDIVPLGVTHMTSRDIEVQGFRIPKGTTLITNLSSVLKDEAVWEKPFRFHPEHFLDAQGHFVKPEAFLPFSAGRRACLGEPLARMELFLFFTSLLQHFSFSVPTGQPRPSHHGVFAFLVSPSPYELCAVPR
Data set [13] concerns the target T4, Cytochrome P450 2D6. As to the kind of experiment: Inhibition of CYP2D6 in human liver microsomes using dextromethorphan as substrate incubated for 3 mins prior to NAPDH-addition measured after 60 mins by RP-HPLC analysis.

Structures are written as SMILES.

Human immunodeficiency virus type 1 integrase, sequence (Q7ZJM1 whole entry): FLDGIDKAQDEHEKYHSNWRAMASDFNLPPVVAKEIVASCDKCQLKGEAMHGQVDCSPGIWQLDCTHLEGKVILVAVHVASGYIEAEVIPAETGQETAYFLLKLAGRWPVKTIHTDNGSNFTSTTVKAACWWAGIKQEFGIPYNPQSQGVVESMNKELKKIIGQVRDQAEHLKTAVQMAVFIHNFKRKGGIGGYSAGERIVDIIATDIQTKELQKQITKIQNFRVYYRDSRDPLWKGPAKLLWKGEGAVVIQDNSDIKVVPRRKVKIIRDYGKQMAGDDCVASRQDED
Human immunodeficiency virus type 1 integrase (Human immunodeficiency virus 1), sequence (Q7ZJM1 as listed by the source): as the sequence (Q7ZJM1 whole entry) above

As for `O=C(O)/C(O)=C/C(=O)c1cc(Cc2ccc(F)cc2F)cn(Cc2ccccc2F)c1=O`, in data set [1], the IC90 turned out to be 97 nM. The IC50 was 6 nM in data set [2]; above 200000 nM in [7]; above 200000 nM in data set [8]; above 65000 nM in data set [9]; above 200000 nM in data set [13]. In addition, in data set [3], the midpoint of the response, the EC50, lay at 500 nM. Moreover, the t1/2 in data set [4] is above 3 h. Besides, in data set [5], the remaining at 3 h, 200 µM was 80%. The Drug metabolism result in [6] is given as “Active”. For the same molecule, the Activity result in data set [10], in data set [11] and in data set [12] was “Not Active” each time.

The term IC90 denotes the concentration at which the effect reaches the 90% level. The term IC50 denotes the concentration that inhibits the measured activity by half. The low end stands for greater potency, the high end for weaker potency. The EC50 is the concentration needed to bring the measured effect to its halfway point. A low value points to a more potent agent.

The values above are taken from ChEMBL document CHEMBL2040715, “Discovery of a Potent HIV Integrase Inhibitor that Leads to a Prodrug with Significant anti-HIV Activity” (ACS Med Chem Lett, 2011).
